T cruzi inh = T. cruzi replication inhibition; 300,000 compounds, 1.4% hits; inhibition, % (concentration not given with the values); T. cruzi beta-gal in NIH3T3, luminescence, 90 h;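 active = mean inhibition across valid replicates above about 55%, limit read from the data; inconclusive = mean below that limit but half or more replicates reach it; inactive = mean below it, under half of replicates reach it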;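 note: signal also drops with host cell toxicity which is not excluded here; 0% = plate median of DMSO wells and 100% = zero luminescence signal; higher percent means less beta-gal luminescence so fewer parasites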
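Assay system: NIH/3T3 host cells with β-galactosidase reporter T. cruzi; input: 5,000 host fibroblasts per well; compound: single 50 nL compound addition per well in DMSO; timing: ≥90 h infection period, 3 h prior cell attachment; measured by: GalScreen β-gal luminescence, detergent lysis, 60 min; evaluation: percent inhibition of parasite-derived β-gal signal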
Redox H2O2 prof = compounds producing H2O2 with reducing agent – biochemical, NIH compound library profiling, artefact control for MLSCN library redox annotation, primary screen | DTT-dependent redox cycling H2O2, phenol red/HRP absorbance; 100% = 100 µM peroxide control, 0% = buffer | activation, % at 10 µM | 200,000 compounds, 0.03% hits;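 active = activation of at least 50% relative to the plate's high and low controls in the primary single-dose screen; inactive = activation below 50%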;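 note: compound incubated with DTT at 0.8 mM final as the reducing agent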
Hep lipid drop = modulators of hepatic lipid droplet formation. 240,000 compounds, 0.4% hits. AID 1656. inhibition, % at 6.5 µM. AML12 mouse hepatocytes, oleate lipid droplets, BODIPY imaging;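 active = lipid droplet intensity inhibited by at least 50%, with more than 500 cells counted; inconclusive = wells with under 300 cells, treated as cytotoxic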
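Assay system: AML12 hepatocytes (mouse) / Also added: 100 µM oleic acid challenge / Times: overnight treatment with compound plus oleate / Detection: high-content imaging of BODIPY-stained droplets and DAPI nuclei / Evaluation: % inhibition of lipid droplet signal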
L major viab = reduces viability of Leishmania major promastigotes; resazurin fluorescence viability; inhibition, % at 10 µM; 200,000 compounds, 9% hits; in the data active = inhibition above about 50%;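 note: promastigotes grown with compound for 44 hours at 28 °C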
MPTP block = blocks calcium-induced mitochondrial swelling; inhibition, % at 10 µM; isolated mouse mitochondria, Ca2+ swelling absorbance, 30 min; 360,000 compounds, 1.4% hits;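 active = inhibition of 50% or more, scaled per plate between neutral and stimulator controls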;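 note: 0% = DMSO wells given calcium and 100% = 1 mM EGTA wells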
L major 1uM = blocks Leishmania major promastigote growth at 1 uM, repeat screen | inhibition, % at 1 µM | shares compounds with L major viab | L. major promastigote growth, resazurin fluorescence, 48 h | AID 1258 | 1,100 compounds, 13% hits;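 active = inhibition above about 50% in both repeat tests, limit read from the data; inconclusive = one repeat under the set limit, the other over it; inactive = both repeats under the set limit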
Active calls of the source: *; ? = inconclusive; . = no result given. The full list was thinned out, with hits kept by preference.

SMILES | T cruzi inh | Redox H2O2 prof | Hep lipid drop | L major viab | MPTP block | L major 1uM
Cc1cc(C)n2nc3nc4c(cc3c2n1)CCCC4 | -3.7 | -0.6 | . | 72.4* | 0.1 | -19.9
O=C(Nc1nc(-c2ccccc2)cs1)c1ccc(N2CCOCC2)c([N+](=O)[O-])c1 | 55.2* | 0.2 | 20.5 | 98.2* | 16.3 | 14.0
O=C(c1cc(=O)[nH]c2ccccc12)N1CCN(c2ccccc2)CC1 | -6.0 | . | 5.5 | . | 1.4 | .
Cc1[nH]c2ccccc2c1N=Nc1ccccc1C(=O)O | 5.5 | -0.4 | -32.4 | 68.2* | 6.1 | -5.4
Cc1ccc(-c2csc3ncnc(Sc4nnc(CN5CCCCCC5=O)o4)c23)cc1 | -65.9 | -0.6 | . | 99.4* | 3.4 | 3.5
Cc1cc(C)c(S(=O)(=O)c2c(C)cccc2C)c(OCC(C)C)n1 | 6.3 | 1.4 | -14.3 | 95.7* | 2.5 | ?
O=C(CSc1nc2ccccc2[nH]1)N1CCN(c2ccc(F)cc2)CC1 | -3.2 | 3.6 | -15.3 | 57.6* | -0.4 | -3.0
CC(=O)c1c(-c2ccc(C)cc2)nc2c3ccccc3ccn12 | 37.1 | 0.4 | 5.4 | 58.5* | -1.3 | 42.8
CCCOc1ccc(N)cc1N | -7.3 | 1.1 | . | 74.0* | -0.3 | -14.1
COc1ccc([N+](=O)[O-])cc1NC(=S)NC(NC(C)=O)C(Cl)(Cl)Cl (stereo unspecified) | -6.6 | . | 9.8 | . | 9.0 | .
CCc1ccc2[nH]c(=O)c(CN(CCCN3CCOCC3)C(=O)Nc3ccc(Cl)cc3)cc2c1 | 20.4 | 1.8 | . | 79.0* | 5.7 | -21.3
O=c1ccc(-c2ccc([N+](=O)[O-])cc2)nn1-c1ccccc1 | -16.4 | -1.6 | -0.5 | 21.7 | 1.1 | .
CN1C(=O)C(c2nnc(Nc3cccc4ccccc34)s2)C2CC1(C)Oc1ccccc12 (stereo unspecified) | . | -0.1 | -0.5 | 71.7* | -21.6 | -10.0
COc1cccc(CN(CC2CCCO2)S(=O)(=O)c2ccc(-n3cnnn3)c(OC)c2)c1 (stereo unspecified) | 5.1 | -0.2 | 0.5 | 4.9 | 0.3 | .
Cc1ccc(NC(=O)C2CSC3(C)CCC(=O)N23)cc1S(=O)(=O)N1CCCCCC1 (stereo unspecified) | . | . | . | . | 0.4 | .
CC1Cc2ccccc2N1C(=O)Cn1cc(C(F)(F)F)ccc1=O (stereo unspecified) | . | . | . | . | 0.2 | .
COc1ccccc1N1Cc2ccccc2C1 | 40.1 | 2.3 | . | 90.5* | 4.6 | -10.5
Cc1ccc(-n2nnnc2CCl)cc1 | -6.4 | -0.9 | -8.2 | 95.7* | -1.8 | 14.7
COc1cc(S(=O)(=O)n2cnc3ccccc32)ccc1Br | 0.1 | . | 11.5 | . | 0.4 | .
COc1ccc(-c2[nH]ncc2CN(C)Cc2nonc2C)c(OC)c1 | -4.0 | -1.5 | -5.4 | 2.5 | 1.7 | .
CCOC(=O)c1cnc2ccc(OC)cc2c1Nc1ccc2c(c1)OCCO2 | 26.8 | 0.4 | . | 27.1 | 4.3 | .
Cn1/c(=N\NC(=O)c2ccccc2Cl)sc2ccccc21 | 13.2 | 0.0 | 5.2 | -4.1 | -2.4 | .
CN(C)c1ccc(CC(=O)N2CCCC(c3cc(C(=O)Nc4ccc5c(c4)OCO5)no3)C2)cc1 (stereo unspecified) | . | . | . | . | 0.1 | .
COc1cc(/C=C2\C(=O)ON=C2c2ccccc2)cc(Cl)c1O | -7.6 | 0.1 | 2.7 | 50.1* | 36.2 | 16.7
Cc1onc(-c2ccccc2)c1C(=O)N(Cc1ccccc1)C(C)C | -1.3 | . | -18.9 | . | 2.5 | .
SMILES | T cruzi inh | Redox H2O2 prof | Hep lipid drop | L major viab | MPTP block | L major 1uM
CCOC(=O)c1c(-c2ccc(F)cc2)csc1NC(=O)CCN1CCOCC1 | 5.9 | 0.3 | 7.4 | 93.5* | -0.4 | 77.4*
Cc1ccc(C(O)(COC(=O)C(C)C)COC(=O)C(C)C)c(O)c1 | -5.6 | -0.1 | 2.1 | 60.5* | -0.4 | -10.4
CC(C)CN1C(=S)SC(C)(C)C1n1oc(=O)n(-c2ccccc2)c1=O (stereo unspecified) | 10.6 | 0.0 | 0.2 | 13.7 | 14.7 | .
Cc1ccc(CSc2nnc(CNc3ccc(F)cc3)o2)cc1 | 13.2 | -2.1 | 10.4 | 10.5 | -1.0 | .
COc1cc(OC)cc(C(=O)NCCC(c2ccccc2)c2ccccc2)c1 | 25.6 | . | -7.8 | . | 1.5 | .
Nc1ccc(-c2nc3ccc(-c4nc5ccccc5o4)cc3[nH]2)cc1 | 11.1 | -1.2 | . | 75.6* | -0.3 | -27.0
O=[N+]([O-])c1ccc(NNC(=S)Nc2ccc(F)cc2)cc1 | 7.7 | 15.9 | -70.8 | 100.5* | 45.5 | 79.1*
COc1ccc(-c2nc3ccccc3c(=O)n2NC(=O)Cc2ccccc2)cc1 | 4.5 | 0.0 | -1.6 | 2.1 | -0.8 | .
CCCCN1C2CCCC1CC(NC(=O)C1CCCCC1)C2 (stereo unspecified) | 20.9 | 0.5 | -6.2 | 87.6* | -1.6 | -7.7
O=[N+]([O-])c1ccc(/C=N/Nc2ccnc3cc(Cl)ccc23)o1 | 23.5 | . | 1.3 | . | 21.4 | .
CC12CCC(C(=O)N(CCCN3CCN(Cc4ccccc4)CC3)C1=O)C2(C)C (stereo unspecified) | . | -0.7 | -8.4 | 94.6* | 1.9 | 67.7*
CCN(CC)c1ccc(-c2nn3c(-c4n[nH]c5c4CCC5)nnc3s2)cc1 | 40.4 | 1.7 | . | 62.0* | -2.7 | -7.7
Cc1cccc2c(CC(=O)O)noc12 | -8.6 | 0.1 | -2.4 | 79.2* | 0.8 | -3.1
O=Nc1c2cc(-c3ccccc3)[nH]nc-2c2ccccc12 | -3.5 | -1.3 | -3.0 | 65.0* | 6.5 | 53.9*
CCOC(=O)Cn1nc(NC(=O)COc2ccc(F)cc2)cc1C | -6.5 | . | -1.0 | . | -1.2 | .
Cc1ccc(N(CC(=O)NCCc2ccccc2)C(=O)CCC(=O)Nc2cc(C)ccn2)cc1 | 2.1 | . | -0.6 | . | -0.5 | .
O=C(Nc1ccc2nc(-c3ccco3)[nH]c2c1)c1cccs1 | -4.1 | 2.3 | 7.8 | 88.3* | -1.1 | -20.3
CCCCNC(=S)N(Cc1c(C)noc1C)c1ccccc1 | 1.5 | 0.2 | 3.8 | -4.0 | -1.2 | .
CC1=CC(C)C2(COC(c3ccc[n+](C)c3)OC2)C(C)C1 (stereo unspecified) | . | -0.3 | -21.7 | 99.8* | 0.2 | -1.2
CC(C)C(NS(=O)(=O)c1cccc2nsnc12)C(=O)Nc1nc2ccc(Cl)cc2s1 (stereo unspecified) | 8.5 | -0.9 | . | 90.1* | 0.7 | -28.7
COc1cc(CO)ccc1OCC(=O)Nc1ccc(Br)cc1 | -5.0 | -0.1 | -8.9 | -4.9 | 0.5 | .
Cc1nnc(N2CCCCC2)c2ccccc12 | 8.9 | 3.0 | -4.5 | 52.5* | 1.5 | 2.2
Cc1ccc(-c2onc3ccc(C=O)cc23)cc1 | -3.0 | -0.1 | 9.2 | 81.4* | -1.4 | -10.9
COc1ccc(Cl)cc1-c1cc(C(=O)NCc2cc(C(F)(F)F)cc(C(F)(F)F)c2)[nH]n1 | . | . | . | . | 4.7 | .
O=[N+]([O-])c1cc(Cl)ccc1-c1nc(-c2ccccc2)no1 | 4.3 | -0.4 | 2.4 | 89.5* | 1.4 | -20.7
